Legend:
Hepatitis B virus [1] = assay: Antiviral activity against HBV infected in AML12HBV10 cells assessed as reduction viral replication incubated for 48 hrs; type: functional, organism-based; details: AML12HBV10, 48 h
How it was run: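 AML12HBV10 cells were seeded at 2 x 10^4 per well without tetracycline. After one day, 2-fold serial dilutions (10 μM to 0.08 μM) were applied for 48 h. Lysates were denatured, neutralized and dot-blotted, then hybridized with a 32P-labelled riboprobe specific for HBV minus-strand DNA and read by phosphorimager. EC50 was the concentration reducing HBV DNA by 50%.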

[2] = Cytotoxicity against mouse AML12 cells assessed as reduction in cell viability incubated for 48 hrs by MTT assay; type: toxicity, cell-based; details: AML12 cells
How it was run: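 Stable AML12HBV10 hepatocytes (AML12-derived), cultured without tetracycline, were exposed to 2-fold serial dilutions (50 μM to 1.56 μM) for 48 h. Viability was inspected microscopically and quantified by MTT. CC50 was the concentration lowering viability by 50%.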

Hepatitis B virus [3] = assay: Antiviral activity against HBV infected in HepDES19 cells assessed as reduction viral DNA incubated for 4 days by qPCR analysis; type: functional, organism-based; details: HepDES19, 96 h
How it was run: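 HepDES19 (HepG2-derived, tetracycline-inducible HBV) cells in 24-well plates, cultured without tetracycline for 2 days, then mock or serial 2-fold compound dilutions for 4 more days. Cytoplasmic HBV core DNA was extracted and quantified by qPCR. EC50 came from triplicate biological experiments by regression.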

[4] = Cytotoxicity against human HepDES19 cells assessed as reduction in cell viability incubated for 6 days by MTT assay; type: toxicity, cell-based; details: time 6 day
How it was run: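 Tetracycline-free HepDES19 cells in 96-well plates were exposed to […] serial dilutions (50 μM to 0.39 μM) for 6 days. Viability was checked by microscopy and measured by MTT. CC50 was the concentration reducing viability by 50%.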

Row | Compound | EC50 (Hepatitis B virus [1]) [nM] | CC50 at 48 h [2] [µM] | EC50 (Hepatitis B virus [3]) [nM] | CC50 at 144 h [4] [µM]
1 | O=C(Nc1ccc(F)c(Cl)c1)N1CC(c2ccccc2)Nc2ccccc21 (stereo unspecified) | 10000 | > 50 | – | –
2 | Cc1cc(NC(=O)N2c3ccccc3NCC2CN2CCC(F)(F)CC2)ccc1F (stereo unspecified) | 270 | > 50 | – | –
3 | O=C(Nc1ccc(F)c(C(F)F)c1)N1CCNc2ccccc21 | 190 | > 20 | – | –
4 | O=C(Nc1ccc(F)c(Cl)c1)N1CC(CN2CCC(F)(F)C2)N(C(=O)Nc2ccc(F)c(Cl)c2)c2ccccc21 (stereo unspecified) | 1140 | > 100 | – | –
5 | CC1CNc2ccccc2N1C(=O)Nc1ccc(F)c(Cl)c1 (stereo unspecified) | 3020 | > 100 | – | –
6 | O=C(Nc1ccc(F)c(Cl)c1)N1CC(CN2CCOCC2)Nc2ccccc21 (stereo unspecified) | > 10000 | > 20 | – | –
7 | O=C(Nc1ccc(F)c(Cl)c1)N1c2ccccc2NCC1CN1CCOCC1 (stereo unspecified) | 7300 | > 40 | – | –
8 | O=C(NCc1cccc(Cl)c1)N1CCNc2ccccc21 | 8070 | > 100 | – | –
9 | O=C(Nc1cc(F)c(F)c(Cl)c1)N1CCNc2ccccc21 | 930 | > 100 | – | –
10 | Cc1cc(NC(=O)N2CCNc3ccccc32)ccc1F | 240 | > 20 | – | –
11 | O=C(Nc1ccc(F)c(Cl)c1)N1CCN(C(=O)Nc2ccc(F)c(Cl)c2)[C@H]2CCCC[C@H]21 | > 10000 | > 100 | – | –
12 | O=C(Nc1cc(Cl)ccc1F)N1CCNc2ccccc21 | 770 | > 100 | – | –
13 | O=C(Nc1ccc(F)c(Cl)c1)N1CC(CN2CCC(F)(F)CC2)N(C(=O)Nc2ccc(F)c(Cl)c2)c2ccccc21 (stereo unspecified) | 1610 | > 100 | – | –
14 | O=C(Nc1ccc(F)c(Cl)c1)N1CCc2ccccc21 | 970 | > 100 | – | –
15 | O=C(Nc1ccc(F)c(Cl)c1)N1CC2(CCCC2)Nc2ccccc21 | > 10000 | > 100 | – | –
16 | O=C(Nc1ccc(F)c(Cl)c1)N1CCN(CCCCF)c2ccccc21 | > 10000 | > 50 | – | –
17 | O=C(Nc1ccc(F)c(Cl)c1)N1c2ccccc2NCC1c1ccccc1 (stereo unspecified) | 780 | > 50 | – | –
18 | O=C(Nc1ccc(F)c(Cl)c1)N1CCc2cccnc21 | > 10000 | > 25 | – | –
19 | O=C(Nc1ccc(F)c(Cl)c1)N1CC(CN2CCOCC2)N(C(=O)Nc2ccc(F)c(Cl)c2)c2ccccc21 (stereo unspecified) | 2030 | > 100 | – | –
20 | O=C(Nc1cc(F)c(F)c(F)c1)N1c2ccccc2NCC1CN1CCC(F)(F)CC1 (stereo unspecified) | 290 | > 50 | – | –
21 | O=C(Nc1ccc(C(O)(C(F)(F)F)C(F)(F)F)cc1)N1CCNc2ccccc21 | > 10000 | > 20 | – | –
22 | O=C(Nc1ccc(F)c(Cl)c1)N1c2ccccc2NCC1CN1CCC(F)(F)C1 (stereo unspecified) | 1700 | > 100 | – | –
23 | O=C(Nc1ccnc(Cl)c1)N1CCN(C(=O)Nc2ccc(F)c(Cl)c2)c2ccccc21 | 1110 | > 20 | – | –
24 | O=C1CN(C(=O)Nc2ccc(F)c(Cl)c2)c2ccccc2N1 | > 10000 | > 50 | – | –
25 | [N-]=[N+]=Nc1ccc(NC(=O)N2CCNc3ccccc32)cc1Cl | 1660 | > 100 | – | –
26 | O=C(Nc1cccc(Cl)c1)N1c2ccccc2NCC1CN1CCC(F)(F)CC1 (stereo unspecified) | 350 | > 50 | – | –
27 | O=C(Nc1ccc(F)c(Cl)c1)N1CCCCc2ccccc21 | > 10000 | > 100 | – | –
28 | O=C(Nc1ccc(F)c(Cl)c1)N1CCCc2ccccc21 | 1550 | > 100 | – | –

Row | Compound | EC50 (Hepatitis B virus [1]) [nM] | CC50 at 48 h [2] [µM] | EC50 (Hepatitis B virus [3]) [nM] | CC50 at 144 h [4] [µM]
29 | O=C(Cc1ccc(F)c(Cl)c1)N1CCNc2ccccc21 | > 10000 | > 20 | – | –
30 | CC1(C)CCN(CC2CNc3ccccc3N2C(=O)Nc2ccc(F)c(Cl)c2)CC1 (stereo unspecified) | > 10000 | > 40 | – | –
31 | O=C(Nc1ccc(F)c(C(F)F)c1)N1c2ccccc2NCC1CN1CCC(F)(F)CC1 (stereo unspecified) | 100 | > 50 | 40 | 29.3
32 | O=S(=O)(Nc1ccc(F)c(Cl)c1)N1CCNc2ccccc21 | > 10000 | > 100 | – | –
33 | O=C(Nc1ccc(F)c(Cl)c1)C1CCNc2ccccc21 (racemic) | > 10000 | > 100 | – | –
34 | O=C(Nc1cc(F)c(F)c(F)c1)N1CCN(C(=O)Nc2ccc(F)c(Cl)c2)c2ccccc21 | 320 | > 20 | – | –
35 | O=C(Nc1ccc(F)c(C(F)(F)F)c1)N1c2ccccc2NCC1CN1CCC(F)(F)CC1 (stereo unspecified) | 340 | 31.4 | – | –
36 | O=C(Nc1cccc(Cl)c1)N1CCNc2ccccc21 | 1130 | > 100 | – | –
37 | N#Cc1cc(NC(=O)N2CCNc3ccccc32)ccc1F | 520 | > 20 | – | –
38 | O=C(Nc1ccc(F)c(Cl)c1)N1CCNc2cc(F)c(F)cc21 | 1780 | > 100 | – | –
39 | N#Cc1cc(NC(=O)N2c3ccccc3NCC2CN2CCC(F)(F)CC2)ccc1F (stereo unspecified) | 90 | > 50 | 150 | > 50
40 | O=C(Nc1ccc(F)c(Cl)c1)N1CCN[C@H]2CCCC[C@H]21 (relative stereo) | > 10000 | > 100 | – | –
41 | O=C(Nc1ccc(F)c(Cl)c1)c1cccc2c1OCCO2 | – | – | 1020 | > 50
42 | O=C(Nc1ccc(F)c(Cl)c1)N1CCN(C(=O)Nc2cc(Cl)c(F)cc2F)c2ccccc21 | 390 | > 20 | 950 | 16.8
43 | O=C(Nc1cccnc1)N1CCN(C(=O)Nc2ccc(F)c(Cl)c2)c2ccccc21 | 5760 | > 100 | – | –
44 | CC(C)C1CNc2ccccc2N1C(=O)Nc1ccc(F)c(Cl)c1 (stereo unspecified) | 4500 | > 100 | – | –
45 | NC1CCN(C(=O)Nc2ccc(F)c(Cl)c2)c2ccccc21 (racemic) | > 10000 | > 100 | – | –
46 | O=C(Nc1ccc(F)c(C(F)(F)F)c1)N1CCNc2ccccc21 | 320 | > 20 | – | –
47 | O=C(Nc1ccc(F)c(Cl)c1)N1CC(CN2CCC(F)(F)C2)Nc2ccccc21 (stereo unspecified) | 5090 | > 100 | – | –
48 | O=C(Nc1cccc(Cl)c1)N1CCN(C(=O)Nc2ccc(F)c(Cl)c2)c2ccccc21 | 650 | > 100 | – | –
49 | O=C(Nc1cc(F)c(F)c(F)c1)N1CCNc2ccccc21 | 630 | > 100 | – | –
50 | O=C(NCc1ccccc1)N1CCN(C(=O)Nc2ccc(F)c(Cl)c2)c2ccccc21 | > 10000 | > 20 | – | –
51 | O=C(Nc1ccc(F)c(Cl)c1)N1c2ccccc2NCC1CN1CCC(F)(F)CC1 (stereo unspecified) | 280 | > 50 | – | –
52 | O=C(Nc1ccc(F)c(F)c1)N1c2ccccc2NCC1CN1CCC(F)(F)CC1 (stereo unspecified) | 390 | > 50 | – | –
53 | O=C(Nc1ccccc1)N1CCN(C(=O)Nc2ccc(F)c(Cl)c2)c2ccccc21 | 7340 | > 12.5 | – | –
54 | CC1CN(C(=O)Nc2ccc(F)c(Cl)c2)c2ccccc2N1 (stereo unspecified) | > 10000 | > 50 | – | –
55 | O=C(Nc1ccc(F)c(Cl)c1)N1CC(CN2CCC(F)(F)CC2)Nc2ccccc21 (stereo unspecified) | 4320 | > 100 | – | –
